Measurements published in article PMC6736600 (Cell chemical biology, 2019).
Like-named read-outs stand apart in the source and are kept apart here.

What was measured:
N119^3.35A CXCR4 = N119^3.35A CXCR4 (Homo sapiens, UniProt P61073, N119A); format: cell-based; conditions: for signal as % maximum of the WT signaling levels: N119^3.35A CAM, basal CAM activity roughly 47% of maximum WT response to CXCL12; for functional classification on the N119^3.35A CAM: dose-response without CXCL12, classification at 1 μM by one-way ANOVA vs DMSO
Sequence of N119^3.35A CXCR4 (P61073 whole entry N119A): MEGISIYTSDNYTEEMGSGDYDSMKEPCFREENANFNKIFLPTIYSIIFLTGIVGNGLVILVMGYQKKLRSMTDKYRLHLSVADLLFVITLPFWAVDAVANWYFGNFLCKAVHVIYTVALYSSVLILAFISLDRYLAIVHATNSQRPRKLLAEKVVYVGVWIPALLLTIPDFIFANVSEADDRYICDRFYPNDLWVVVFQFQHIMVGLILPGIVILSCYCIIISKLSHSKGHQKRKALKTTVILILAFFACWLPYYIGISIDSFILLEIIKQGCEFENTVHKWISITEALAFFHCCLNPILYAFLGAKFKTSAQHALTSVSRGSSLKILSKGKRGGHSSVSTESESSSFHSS

HIV-1 = conditions: read-out: HIV-1 IC50, cited from earlier work
N119^3.35A/S CXCR4 CAMs = conditions: ref Zhang et al., 2002; cited from earlier work
HIV-1 IIIB = experiment: HIV-1 inhibition in TZM-bl reporter cells; format: cell-based; conditions: read-out: HIV-1 IC50, ± SD
In short: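 TZM-bl cells (HeLa-derived; CD4, CCR5, CXCR4; LTR-driven β-galactosidase and luciferase reporters), 5 × 10³ per well, grown 1–2 days at 37°C, 5% CO2. Serially diluted test compound applied 30 min before infection with HIV-1 IIIB at MOI of one. Reporter activity read per well; IC50 from ≥ three independent experiments, standard deviation given.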

[1] = Cytotoxicity, methylene blue, 72 hours; format: cell-based; conditions: human, TZM-bl cells
human CXCR4 = human CXCR4 (Homo sapiens, UniProt P61073); conditions: CXCL12 binding IC50, WT CXCR4, 125I-CXCL12, HEK-293 membranes; ± SD
Sequence of human CXCR4 (P61073 whole entry): as the sequence (P61073 whole entry N119A) above, with A119N counted along it

[2] = Cytotoxicity, methylene blue, 72 hours; format: cell-based; conditions: human, CEM cells (acute lymphoblastic lymphoma)
N119^3.35S CXCR4 CAM = conditions: ref Mona et al., 2016; cited from earlier work

| IC50 (HIV-1 IIIB) [nM] | IC50 (human CXCR4) [nM] | SMILES | signal as % maximum of the WT signaling levels (N119^3.35A CXCR4) | functional classification on the N119^3.35A CAM (N119^3.35A CXCR4) | IC50 (HIV-1; ref Schols et al., 1997) [nM] | functional classification on N119^3.35A/S CAMs (N119^3.35A/S CXCR4 CAMs) | CC50 at 72 h [1] [nM] | CC50 at 72 h [2] [nM] | effect on N119^3.35A signaling levels vs DMSO (N119^3.35A CXCR4; 1 μM, p < 0.0001) | IC50 (HIV-1; ref Thoma et al., 2008) [nM] | functional classification on the N119^3.35S CAM (N119^3.35S CXCR4 CAM) |
| --- | --- | --- | --- | --- | --- | --- | --- | --- | --- | --- | --- |
|  |  | c1cc(CN2CCCNCCNCCCNCC2)ccc1CN1CCCNCCNCCCNCC1 [AMD3100] | ~ 83% | partial agonism | 4 to 10 | partial agonist |  |  |  |  |  |
| 4.2 ± 0.3 | 27.8 ± 1.9 | Cl.c1nc2c(NCc3cn(CCCNCCCNC4CCCCC4)nn3)nc(N3CCNCC3)nc2[nH]1 [CX0298, N-Cyclohexyl-N’-(3-{4-[(2-piperazin-1-yl-9H-purin-6-ylamino)-methyl]-[1,2,3]triazol-1-yl}-propyl)-propane-1,3-diamine hydrochloride salt] |  | neutral antagonists |  |  | > 50000 | > 50000 |  |  |  |
| 2.4 ± 0.4 | 28 ± 2.7 | Cl.c1nc2c(NCC3CCC(CNCCCNC4CCCCC4)CC3)nc(N3CCNCC3)nc2[nH]1 (stereo not shown) [Compound B7, N-Cyclohexyl-N’-{4-[(2-piperazin-1-yl-9H-purin-6-ylamino)-methyl]-cyclohexylmethyl}-propane-1,3-diamine hydrochloride salt] |  | neutral antagonists |  |  | > 50000 | > 50000 |  |  |  |
|  |  | CC1(C)CN2C(CSC(=NC3CCCCC3)NC3CCCCC3)=CSC2=N1 [IT1t, N,N’-dicyclohexylcarbamimidothioic acid (5,6-dihydro-6,6-dimethylimidazo[2,1-b]thiazol-3-yl)methyl ester] | ~ 25% | inverse agonism |  |  |  |  | significantly reduced signaling levels | 40 | inverse agonist |
